{"source": "paper PMC4780734", "about": "(International Journal of Nanomedicine, 2016)", "key": {"[1]": {"test": "Pharmacokinetic study after single IV injection", "format": "in vivo, male Sprague–Dawley rats"}, "[2]": {"test": "Particle size distribution by dynamic light scattering", "format": "physicochemical", "conditions": "hydrodynamic size"}, "[3]": {"test": "Critical aggregation concentration by fluorescence pyrene method", "format": "physicochemical", "conditions": "in saline"}, "[4]": {"test": "Lower critical solution temperature", "format": "physicochemical"}, "[5]": {"test": "Solubility of the isolated solid", "format": "physicochemical", "conditions": "light yellow solid"}, "[6]": {"tested_on": "non-small-cell lung carcinoma A549 cells", "test": "Biodistribution of Cy5.5-labeled PP by ex vivo imaging in tumor-bearing mice", "design": "species or system BALB/C nude mice", "conditions": "Cy5.5-labeled PP 60 mg/kg IV", "summary_of_the_method": "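BALB/C nude mice (5 weeks, 15–20 g) were acclimatised for 4 days. A549 cells (1×10^7 in serum-free RPMI 1640) were injected s.c. into the right flank. After 2 weeks, with tumours at 250–300 mm3, mice received the Cy5.5-labelled conjugate (60 mg/kg in saline) IV via the tail vein. Mice were killed at 12, 24, 48 and 72 h, with blood taken by cardiac puncture. Tumour, muscle, liver, kidney, spleen, lung and blood were imaged by CCD camera through a 680–720 nm Cy5.5 emission filter.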"}, "[7]": {"test": "Clearance study of Cy5.5-labeled PP from major organs by ex vivo imaging", "format": "in vivo, BALB/C nude mice", "conditions": "Cy5.5-labeled PP 300 mg/kg IV, mice without tumor, postinjection", "summary_of_the_method": "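Tumour-free BALB/C nude mice (n=30; 5 weeks, 15–20 g; acclimatised 4 days) received the Cy5.5-labelled conjugate at 300 mg/kg IV via the tail vein. Mice were killed at short intervals during week 1, then weekly. Dissected organs were imaged by CCD camera through a 680–720 nm Cy5.5 filter until each organ's intensity fell below that of a blank organ.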"}, "[8]": {"test": "Bioimaging of Pt in mouse kidney by laser ablation ICP-MS", "format": "in vivo", "conditions": "listed as PP", "summary_of_the_method": "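Mouse kidneys were dissected at 2, 12 and 24 h after IV injection, following the biodistribution procedure. Reference drug was dosed to match on (dach)Pt content. Kidneys were cryostat-sectioned at 100 μm and dried at room temperature. Pt was mapped by femtosecond laser ablation ICP-MS.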"}, "male ICR mice": {"tested_on": "male ICR mice", "test": "Acute toxicity study", "format": "in vivo"}, "In vitro release of": {"test": "In vitro release of", "format": "physicochemical", "conditions": "for accumulated amount of released (dach)Pt(II): pH 7.4, 37°C", "summary_of_the_method": "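Conjugate solution (2 mg/mL) was dialysed in cellulose tubing (MWCO 2,000 Da) against phosphate buffer at pH 5.4 or 7.4, at 37°C with stirring at 100 rpm under sink conditions. Dialysate was sampled at set times over 10 days. Released Pt was measured by ICP-MS and expressed as cumulative % of total loaded (dach)Pt.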"}, "[9]": {"tested_on": "gastric tumor cell line (MKN-28)", "test": "Nude mouse xenograft trial", "format": "in vivo, BALB/C nude mice", "summary_of_the_method": "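MKN-28 xenografts were grown in BALB/C nude mice (5 weeks, 15–20 g). Test and reference drugs were dosed to equal (dach)Pt content, at 8 mg (dach)Pt/kg, and reference drug was also given at 16 mg (dach)Pt/kg. Tumour growth and body weight were monitored.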"}}, "note": "“Also recorded” adds a separate entry of the source."}
{"molecule": "O=C1[O][Pt]2([NH][C@@H]3CCCC[C@H]3[NH]2)[O]C1=O", "note": "[Oxaliplatin, oxaliplatin, reference compound]", "values": [{"measurement": "AUC", "setting": "[1]; single IV 1 mg (dach)Pt/kg, male rats, listed as OX", "value": "2,320.4 ng h/mL"}]}
{"molecule": "[NP(MPEG550)(AE)(AA)Pt(dach)]n [Polyplatin]", "values": [{"measurement": "mean diameter", "setting": "[2]", "value": 55.1, "unit": "nm"}, {"measurement": "critical aggregation concentration (CAC)", "setting": "[3]", "value": 18.5, "unit": "mg/L"}, {"measurement": "critical aggregation concentration (CAC)", "setting": "[3]; unit as printed in b33", "value": 18.5, "unit": "mg/L"}, {"measurement": "Lower critical solution temperature (LCST)", "setting": "[4]; 5% solution", "value": "higher than 100 °C"}, {"measurement": "Lower critical solution temperature (LCST)", "setting": "[4]; given with the synthesis", "value": "> 100", "unit": "°C"}, {"measurement": "solubility", "setting": "[5]", "value": "soluble in water and polar organic solvents"}, {"measurement": "plasma concentration course (fluorescence)", "setting": "[6]; 12 to 72 hours postinjection", "value": "decrease slowly"}, {"measurement": "tumor accumulation / tumor selectivity", "setting": "[6]; A549 tumor-bearing mice, EPR effect, listed as PP", "value": "high tumor selectivity"}, {"measurement": "time of maximum concentration in tumor", "setting": "[6]; A549 tumor-bearing mice, postinjection", "value": 48, "unit": "h"}, {"measurement": "tumor-to-tissue ratio, maximum value", "setting": "[6]; at 48 hours postinjection", "value": 12}, {"measurement": "time to clearance from all the major organs including the liver", "setting": "[7]", "value": "about 4 weeks"}, {"measurement": "excretion of platinum from kidney", "setting": "[8]; 12 and 24 hours postinjection", "value": "more rapidly excreted than monomeric OX"}, {"measurement": "platinum distribution/accumulation in kidney", "setting": "[8]; 2 hours postinjection, same dose based on (dach)Pt content", "value": "accumulates much less in kidney; also recorded: much less and relatively homogeneous distribution; also recorded: accumulated much less in the kidney"}, {"measurement": "clearance time relative to OX", "setting": "[1]; PP (6.3 mL/h) compared with OX (116.36 mL/h)", "value": "about 18 times"}, {"measurement": "half-life of the β phase relative to OX", "setting": "[1]; PP compared with OX, rats", "value": "more than twice longer"}, {"measurement": "t1/2 β", "setting": "[1]; single IV 1 mg (dach)Pt/kg, male rats, listed as PP", "value": 13.3, "unit": "h"}, {"measurement": "body weight change depending on the dose", "setting": "male ICR mice; 5, 50, 300 and 2,000 mg/kg IV, 14 days", "value": "no considerable difference in body weight change"}, {"measurement": "LD50", "setting": "male ICR mice; IV in saline, ICR mice, 14 days observation", "value": "more than 2000 mg/kg"}, {"measurement": "accumulated amount of platinum released", "setting": "In vitro release of; pH 5.4, 37°C, 10 days", "value": 98, "unit": "%"}, {"measurement": "accumulated amount of released (dach)Pt(II)", "setting": "In vitro release of; 24 hours", "value": 18, "unit": "%"}, {"measurement": "accumulated amount of released (dach)Pt(II)", "setting": "In vitro release of; 10 days", "value": 72, "unit": "%"}, {"measurement": "antitumor activity", "setting": "[9]; 8 mg (dach)Pt/kg IV on days 1, 5, 9, MKN-28 xenograft", "value": "comparable to OX"}, {"measurement": "death of test mice", "setting": "[9]; 16 mg (dach)Pt/kg IV, MKN-28 xenograft", "value": "without any death"}, {"measurement": "antitumor efficacy compared with OX, overall", "setting": "[9]; MKN-28 xenograft, listed as PP", "value": "remarkably higher antitumor activity"}, {"measurement": "systemic toxicity compared with OX", "setting": "[9]; MKN-28 xenograft, listed as PP", "value": "lower systemic toxicity; also recorded: low systemic toxicity"}, {"measurement": "antitumor activity", "setting": "[9]; double dose of 16 mg (dach)Pt/kg IV on days 1, 5, 9, MKN-28 xenograft, listed as PP", "value": "much better activity"}, {"measurement": "body weight changes", "setting": "[9]; low and high doses, during the drug injection period (days 1, 5, and 9)", "value": "nearly no body weight changes"}]}
